Results on 54 molecules are retold here after ChEMBL document CHEMBL2331506, “Design, synthesis, antiviral and cytostatic evaluation of novel isoxazolidine nucleotide analogues with a carbamoyl linker” (Bioorg Med Chem, 2013).

Structures are written as SMILES. Active and inactive are the calls of the source. No rule for the calls is given here.

This assay relates to Vaccinia virus. Briefly: Antiviral activity against Vaccinia virus Lederle infected in human HEL cells assessed as reduction of virus-induced cytopathogenicity at 250 uM. It is filed as functional, organism-based. As to conditions: Orthopoxvirus vaccinia. An outline of the steps:
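Confluent cell monolayers were infected with 100 CCID50 of virus while exposed to varying compound concentrations. Cytopathicity was scored once it was complete in untreated infected controls. EC50 was taken as the concentration that reduced virus-induced cytopathogenicity by 50%.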
Background: Protection from cytopathic effect is a common read-out in antiviral testing.

On to `CCOP(=O)(OCC)[C@@H]1C[C@H](C(=O)Nc2ccc(C#N)cc2)ON1C` (mixture of isomers), for which the inhibition entry was “inactive”.

For the molecule `CCOP(=O)(OCC)[C@@H]1C[C@H](C(=O)Nc2ccc(OC)c(OC)c2)ON1C` (mixture of isomers), the inhibition entry is “inactive”.

As for `CCOP(=O)(OCC)[C@H]1C[C@H](C(=O)Nc2cc(OC)c(OC)c(OC)c2)ON1C` (mixture of isomers), the inhibition entry is “inactive”.

Regarding `CCOP(=O)(OCC)[C@H]1C[C@H](C(=O)Nc2ccc(C(C)=O)cc2)ON1C` (mixture of isomers), the inhibition result is “inactive”.

As for `CCOP(=O)(OCC)[C@@H]1C[C@H](C(=O)Nc2cc(OC)c(OC)cc2C(C)=O)ON1C` (mixture of isomers), the inhibition entry was “inactive”.

With `CCOP(=O)(OCC)[C@@H]1C[C@@H](C(=O)Nc2ccccc2Cl)ON1C` (racemic), the inhibition entry was “inactive”.

For `CCOP(=O)(OCC)[C@H]1C[C@H](C(=O)Nc2cccc(C#N)c2)ON1C` (racemic), the inhibition result is “inactive”.

Regarding `CCOc1ccc(NC(=O)[C@H]2C[C@@H](P(=O)(OCC)OCC)N(C)O2)cc1` (racemic), the inhibition entry was “inactive”.

`CCOP(=O)(OCC)[C@@H]1C[C@H](C(=O)Nc2ccccc2F)ON1C` (racemic): the inhibition entry is “inactive”.

With `CCOP(=O)(OCC)[C@@H]1C[C@H](C(=O)Nc2cccc(Br)c2)ON1C` (mixture of isomers), the inhibition result is “inactive”.

For `CCOP(=O)(OCC)[C@H]1C[C@H](C(=O)Nc2ccc(Br)cc2)ON1C` (mixture of isomers), the inhibition result is “inactive”.

Take `CCOP(=O)(OCC)[C@@H]1C[C@H](C(=O)Nc2cc(OC)c(OC)c(OC)c2)ON1C` (racemic): the inhibition result is “inactive”.

As for `CCOP(=O)(OCC)[C@@H]1C[C@H](C(=O)Nc2ccc(F)cc2F)ON1C` (mixture of isomers), the inhibition entry was “inactive”.

In the case of `CCOP(=O)(OCC)[C@@H]1C[C@H](C(=O)Nc2cccc(F)c2)ON1C` (mixture of isomers), the inhibition result is “inactive”.

`CCOP(=O)(OCC)[C@H]1C[C@H](C(=O)Nc2ccccc2C(C)=O)ON1C` (mixture of isomers): the inhibition entry was “inactive”.

For `CCOP(=O)(OCC)[C@H]1C[C@H](C(=O)Nc2cc(OC)c(OC)cc2C#N)ON1C` (mixture of isomers), the inhibition result was “inactive”.

With `CCOP(=O)(OCC)[C@H]1C[C@H](C(=O)Nc2cccc(Cl)c2)ON1C` (mixture of isomers), the inhibition entry was “inactive”.

As for `CCOP(=O)(OCC)[C@H]1C[C@H](C(=O)Nc2cccc(OC)c2)ON1C` (racemic), the inhibition result was “inactive”.

Consider `CCOP(=O)(OCC)[C@@H]1C[C@H](C(=O)Nc2cccc(C#N)c2)ON1C` (racemic), for which the inhibition entry was “inactive”.

As for `CCOP(=O)(OCC)[C@H]1C[C@H](C(=O)Nc2ccc(OC)c(OC)c2)ON1C` (mixture of isomers), the inhibition result is “inactive”.

With `CCOP(=O)(OCC)[C@H]1C[C@H](C(=O)Nc2ccccc2[N+](=O)[O-])ON1C` (mixture of isomers), the inhibition result was “inactive”.

With `CCOP(=O)(OCC)[C@@H]1C[C@H](C(=O)Nc2cccc(C(C)=O)c2)ON1C` (racemic), the inhibition result was “inactive”.

With `CCOP(=O)(OCC)[C@H]1C[C@H](C(=O)Nc2ccc([N+](=O)[O-])cc2)ON1C` (mixture of isomers), the inhibition entry is “inactive”.

For the molecule `CCOP(=O)(OCC)[C@@H]1C[C@H](C(=O)Nc2cc(OC)cc(OC)c2)ON1C` (mixture of isomers), the inhibition result is “inactive”.

Take `CCOP(=O)(OCC)[C@@H]1C[C@H](C(=O)Nc2ccccc2[N+](=O)[O-])ON1C` (mixture of isomers): the inhibition entry is “inactive”.

With `CCOP(=O)(OCC)[C@H]1C[C@H](C(=O)Nc2cccc([N+](=O)[O-])c2)ON1C` (mixture of isomers), the inhibition result is “inactive”.

In the case of `CCOP(=O)(OCC)[C@@H]1C[C@H](C(=O)Nc2ccccc2Cl)ON1C` (mixture of isomers), the inhibition result is “inactive”.

Consider `CCOP(=O)(OCC)[C@H]1C[C@H](C(=O)Nc2ccccc2F)ON1C` (mixture of isomers), for which the inhibition entry was “inactive”.

`CCOP(=O)(OCC)[C@@H]1C[C@H](C(=O)Nc2ccc(Br)cc2)ON1C` (mixture of isomers): the inhibition entry is “inactive”.

Turning to `CCOP(=O)(OCC)[C@@H]1C[C@H](C(=O)Nc2ccccc2Br)ON1C` (mixture of isomers), the inhibition entry was “inactive”.

With `CCOP(=O)(OCC)[C@@H]1C[C@H](C(=O)Nc2cccc(OC)c2)ON1C` (mixture of isomers), the inhibition entry was “inactive”.

On to `CCOP(=O)(OCC)[C@@H]1C[C@H](C(=O)Nc2cccc(C)c2)ON1C` (mixture of isomers), for which the inhibition entry is “inactive”.

As for `CCOP(=O)(OCC)[C@@H]1C[C@H](C(=O)Nc2ccc(C(C)=O)cc2)ON1C` (racemic), the inhibition result is “inactive”.

As for `CCOc1ccc(NC(=O)[C@H]2C[C@H](P(=O)(OCC)OCC)N(C)O2)cc1` (mixture of isomers), the inhibition result was “inactive”.

Turning to `CCOP(=O)(OCC)[C@H]1C[C@H](C(=O)Nc2cccc(C(C)=O)c2)ON1C` (mixture of isomers), the inhibition entry is “inactive”.

In the case of `CCOP(=O)(OCC)[C@@H]1C[C@H](C(=O)Nc2cccc([N+](=O)[O-])c2)ON1C` (mixture of isomers), the inhibition entry is “inactive”.

`CCOP(=O)(OCC)[C@@H]1C[C@H](C(=O)Nc2ccc(F)cc2)ON1C` (mixture of isomers): the inhibition result is “inactive”.

Consider `CCOP(=O)(OCC)[C@H]1C[C@H](C(=O)Nc2cccc(Br)c2)ON1C` (racemic), for which the inhibition entry is “inactive”.

Turning to `CCOP(=O)(OCC)[C@H]1C[C@H](C(=O)Nc2cccc(C)c2)ON1C` (racemic), the inhibition entry was “inactive”.

As for `CCOP(=O)(OCC)[C@H]1C[C@H](C(=O)Nc2ccc(F)cc2)ON1C` (racemic), the inhibition entry was “inactive”.

As for `CCOP(=O)(OCC)[C@H]1C[C@H](C(=O)Nc2ccc(F)cc2F)ON1C` (mixture of isomers), the inhibition entry is “inactive”.

`CCOP(=O)(OCC)[C@H]1C[C@H](C(=O)Nc2ccccc2Br)ON1C` (mixture of isomers): the inhibition result is “inactive”.

As for `CCOP(=O)(OCC)[C@@H]1C[C@H](C(=O)Nc2ccc([N+](=O)[O-])cc2)ON1C` (racemic), the inhibition entry is “inactive”.

For the molecule `CCOP(=O)(OCC)[C@@H]1C[C@H](C(=O)Nc2cc(OC)c(OC)cc2C#N)ON1C` (mixture of isomers), the inhibition entry was “inactive”.

On to `CCOP(=O)(OCC)[C@H]1C[C@H](C(=O)Nc2cc(OC)c(OC)cc2C(C)=O)ON1C` (mixture of isomers), for which the inhibition result is “inactive”.

For `CCOP(=O)(OCC)[C@@H]1C[C@H](C(=O)Nc2ccccc2C(C)=O)ON1C` (mixture of isomers), the inhibition entry is “inactive”.

As to `CCOP(=O)(OCC)[C@H]1C[C@H](C(=O)Nc2cccc(F)c2)ON1C` (mixture of isomers), the inhibition entry is “inactive”.

Turning to `CCOP(=O)(OCC)[C@@H]1C[C@H](C(=O)Nc2ccc(Cl)cc2)ON1C` (mixture of isomers), the inhibition entry is “inactive”.

In the case of `CCOP(=O)(OCC)[C@@H]1C[C@H](C(=O)Nc2cccc(Cl)c2)ON1C` (mixture of isomers), the inhibition result is “inactive”.

For the molecule `CCOP(=O)(OCC)[C@H]1C[C@H](C(=O)Nc2cc(OC)cc(OC)c2)ON1C` (mixture of isomers), the inhibition result was “inactive”.

For the molecule `CCOP(=O)(OCC)[C@H]1C[C@H](C(=O)Nc2ccc(C#N)cc2)ON1C` (racemic), the inhibition result was “inactive”.

As for `CCOP(=O)(OCC)[C@H]1C[C@H](C(=O)Nc2ccc(C)cc2)ON1C` (relative stereo), the inhibition result was “inactive”.

As for `CCOP(=O)(OCC)[C@@H]1C[C@H](C(=O)Nc2ccc(C)cc2)ON1C` (mixture of isomers), the inhibition entry was “inactive”.

`CCOP(=O)(OCC)[C@H]1C[C@H](C(=O)Nc2ccc(Cl)cc2)ON1C` (relative stereo): the inhibition entry was “inactive”.
